Our source for the Ratio IC50, Activity and IC50 values is ChEMBL document CHEMBL1156264, “Synthesis and structure-activity relationships of dimeric peptide antagonists of the human immunoglobulin G-human neonatal Fc receptor (IgG-FcRn) interaction” (J Med Chem, 2010).

As a reminder, the IC50 is the midpoint of a concentration-inhibition curve. Read a high IC50 as a need for much substance.

The target of experiment [1] is T1, IgG receptor FcRn large subunit p51 (Homo sapiens, UniProt P55899). The experiment in a line: Ratio of RFCTGHFGGLYPC IC50 to compound IC50 for soluble human FcRn.
In experiment [2] the test system is Mus musculus. Briefly: Increase in human IgG catabolism in endogenous FcRn/beta2m gene knockout TG32B transgenic mouse harboring human FcRn at 1 mg/kg, iv QD for 4 consecutive days measured after 24 hrs by ELISA. The class given is functional, organism-based. Also noted: dose 1 mg/kg. In short, it runs like this:
(§1)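 TG32B mice (muFcRn−/−, muβ2m−/−, huFcRn+/+, huβ2m+/+), 4 per group, got 500 mg/kg hIgG (pooled subtypes) iv at 0 h. Peptide or vehicle (20 mM sodium acetate, pH 5) was given iv at 24, 48, 72 and 96 h. Blood was taken before each injection and at 30, 120 and 168 h. Serum hIgG was measured by ELISA: goat anti-hIgG(Fab) capture, goat anti-hIgG(Fc)-HRP detection.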
In general terms: In an ELISA, binding on a coated surface is turned into a signal by an enzyme label.

Experiment [3] has as its system Mus musculus. The experiment in a line: Increase in human IgG catabolism in endogenous FcRn/beta2m gene knockout TG32B transgenic mouse harboring human FcRn at 5 mg/kg, iv QD for 4 consecutive days measured after 24 hrs by ELISA. The class given is functional, organism-based. Further details: dose 5 mg/kg. In short, it runs like this: as §1
The target of experiment [4] is T1, IgG receptor FcRn large subunit p51. Briefly: Ratio of RF-Pen-TGHFG-Sar-NMeLeu-YPC IC50 to compound IC50 for soluble human FcRn.
Experiment [5] has as its system Mus musculus. Briefly: Increase in human IgG catabolism in iv dosed endogenous FcRn/beta2m gene knockout TG32B transgenic mouse harboring human FcRn administered QD for 4 consecutive days measured after 24 hrs by ELISA. In kind it is functional, organism-based. In short, it runs like this:
as §1

The subject of experiment [6] is Mus musculus. Briefly: Increase in human IgG catabolism in endogenous FcRn/beta2m gene knockout TG32B transgenic mouse harboring human FcRn at 2.5 mg/kg, iv QD for 4 consecutive days measured after 24 hrs by ELISA. The class given is functional, organism-based. Further details: dose 2.5 mg/kg. In a few lines: as §1
In experiment [7] the target is T1, IgG receptor FcRn large subunit p51. The experiment in a line: Ratio of RF-Pen-TG-4GuPhe-G-Sar-NMeLeu-YPC IC50 to compound IC50 for soluble human FcRn.
Experiment [8] has the same target. The experiment in a line: Inhibition of IgG binding to soluble human FcRn after 2 hrs by competition ELISA.
For experiment [9] the target is unchanged. The experiment in a line: Ratio of RF-Pen-NMeAla-GHF-X-NMeLeu-YPC IC50 to compound IC50 for soluble human FcRn.
Experiment [10] shares this target. Briefly: Ratio of RF-Pen-TGHF-valerolactam-NMeLeu-YPC IC50 to compound IC50 for soluble human FcRn.

Activity calls are given as the source filed them. The rule behind the calls is not given here. Numbered stars: 1 amine (or outer) side, 2 acyl side, 3 side chain; on linkers, the order of the positions; unused ones are H or OH. Bridge positions count the residues as written; N and C are the ends. Square brackets hold non-standard residues; d marks the D form. Peptide text beside a SMILES is read from it. I, II: the chains in the order shown. Phe(4-guanidino) = N=C(N)Nc1ccc(C[C@H](N)C(=O)O)cc1; X1 = O=C(C(=O)[*:2])[C@H](Cc1ccc(O)cc1)N[*:1]; NHCH2CH2N(Me)CH2CO = CN(CCN[*:1])CC(=O)[*:2]; NMeL = CN[C@@H](CC(C)C)C(=O)O; Pen = CC(C)(S)[C@H](N)C(=O)O; Suc = O=C(CCC(=O)[*:2])[*:1]; Sar = CNCC(=O)O

T1 sequence (P55899 whole entry): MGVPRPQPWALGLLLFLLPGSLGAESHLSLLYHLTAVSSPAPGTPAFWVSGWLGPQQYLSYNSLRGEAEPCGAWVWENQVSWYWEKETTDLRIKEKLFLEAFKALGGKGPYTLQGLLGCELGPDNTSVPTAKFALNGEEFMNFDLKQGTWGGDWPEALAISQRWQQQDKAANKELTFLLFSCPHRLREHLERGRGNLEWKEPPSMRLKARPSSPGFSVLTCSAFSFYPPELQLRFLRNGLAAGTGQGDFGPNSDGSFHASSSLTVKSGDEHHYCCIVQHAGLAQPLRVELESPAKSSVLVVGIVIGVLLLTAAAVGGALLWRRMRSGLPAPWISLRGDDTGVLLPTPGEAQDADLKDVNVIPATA

For the molecule `CC(C)C[C@@H]1NC(=O)CNC(=O)CNC(=O)[C@H](Cc2ccccc2)NC(=O)[C@H](Cc2c[nH]cn2)NC(=O)CNC(=O)[C@H]([C@@H](C)O)NC(=O)[C@@H](NC(=O)[C@H](Cc2ccccc2)NC(=O)[C@H](CCCNC(=N)N)NC(=O)CCC(=O)NCCN(C)CC(=O)N[C@@H](CCCNC(=N)N)C(=O)N[C@@H](Cc2ccccc2)C(=O)N[C@H]2CSSC[C@@H](C(N)=O)NC(=O)[C@@H]3CCCN3C(=O)C(=O)[C@H](Cc3ccc(O)cc3)NC(=O)[C@H](CC(C)C)NC(=O)CNC(=O)CNC(=O)[C@H](Cc3ccccc3)NC(=O)[C@H](Cc3c[nH]cn3)NC(=O)CNC(=O)[C@H]([C@@H](C)O)NC2=O)CSSC[C@@H](C(N)=O)NC(=O)[C@@H]2CCCN2C(=O)C(=O)[C@H](Cc2ccc(O)cc2)NC1=O`, the Ratio IC50 in [1] amounted to 12.
Take `CC(C)C[C@H]1C(=O)N[C@@H](Cc2ccc(O)cc2)C(=O)C(=O)N2CCC[C@H]2C(=O)N[C@H](C(N)=O)CSSC(C)(C)[C@H](NC(=O)[C@H](Cc2ccccc2)NC(=O)[C@H](CCCNC(=N)N)NC(=O)CCC(=O)N[C@@H](CCCNC(=N)N)C(=O)N[C@@H](Cc2ccccc2)C(=O)N[C@@H]2C(=O)N[C@@H]([C@@H](C)O)C(=O)NCC(=O)N[C@@H](Cc3c[nH]cn3)C(=O)N[C@@H](Cc3ccccc3)C(=O)NCC(=O)N(C)CC(=O)N(C)[C@@H](CC(C)C)C(=O)N[C@@H](Cc3ccc(O)cc3)C(=O)C(=O)N3CCC[C@H]3C(=O)N[C@H](C(N)=O)CSSC2(C)C)C(=O)N[C@@H]([C@@H](C)O)C(=O)NCC(=O)N[C@@H](Cc2c[nH]cn2)C(=O)N[C@@H](Cc2ccccc2)C(=O)NCC(=O)N(C)CC(=O)N1C`: the outcome with Mus musculus [2], in the experiment on Mus musculus [3], with Mus musculus [5] and in the experiment on Mus musculus [6] was Active. In addition, the Ratio IC50 in experiment [4] was determined as 220.
As for `CC(C)C[C@H]1C(=O)N[C@@H](Cc2ccc(O)cc2)C(=O)C(=O)N2CCC[C@H]2C(=O)N[C@H](C(N)=O)CSSC(C)(C)[C@H](NC(=O)[C@H](Cc2ccccc2)NC(=O)[C@H](CCCNC(=N)N)NC(=O)CCC(=O)N[C@@H](CCCNC(=N)N)C(=O)N[C@@H](Cc2ccccc2)C(=O)N[C@@H]2C(=O)N[C@@H]([C@@H](C)O)C(=O)NCC(=O)N[C@@H](Cc3ccc(NC(=N)N)cc3)C(=O)NCC(=O)N(C)CC(=O)N(C)[C@@H](CC(C)C)C(=O)N[C@@H](Cc3ccc(O)cc3)C(=O)C(=O)N3CCC[C@H]3C(=O)N[C@H](C(N)=O)CSSC2(C)C)C(=O)N[C@@H]([C@@H](C)O)C(=O)NCC(=O)N[C@@H](Cc2ccc(NC(=N)N)cc2)C(=O)NCC(=O)N(C)CC(=O)N1C` (I: RF[Pen]TG[Phe(4-guanidino)]G[Sar][NMeL][X1]PC-NH2 / II: RF[Pen]TG[Phe(4-guanidino)]G[Sar][NMeL][X1]PC-NH2; disulfide I:3-I:12, II:3-II:12; linker I:N-II:N via Suc), the outcome with Mus musculus [2] was Active. For the same molecule, in experiment [7], the Ratio IC50 was determined as 50.
Consider `CC(C)C[C@H]1C(=O)N[C@@H](Cc2ccc(O)cc2)C(=O)C(=O)N2CCC[C@H]2C(=O)N[C@H](C(N)=O)CSSC(C)(C)[C@H](NC(=O)[C@H](Cc2ccccc2)NC(=O)[C@H](CCCNC(=N)N)NC(=O)CCC(=O)NCCN(C)CC(=O)N[C@@H](CCCNC(=N)N)C(=O)N[C@@H](Cc2ccccc2)C(=O)N[C@@H]2C(=O)N(C)[C@@H](C)C(=O)NCC(=O)N[C@@H](Cc3c[nH]cn3)C(=O)N[C@@H](Cc3ccccc3)C(=O)N[C@H]3CCCN(CC(=O)N(C)[C@@H](CC(C)C)C(=O)N[C@@H](Cc4ccc(O)cc4)C(=O)C(=O)N4CCC[C@H]4C(=O)N[C@H](C(N)=O)CSSC2(C)C)C3=O)C(=O)N(C)[C@@H](C)C(=O)NCC(=O)N[C@@H](Cc2c[nH]cn2)C(=O)N[C@@H](Cc2ccccc2)C(=O)N[C@H]2CCCN(CC(=O)N1C)C2=O`, for which the result in the experiment with Mus musculus [2] was Active. Further, the IC50 in [8] stood at 18 nM. The Ratio IC50 in [9] was 61.
For the molecule `CC(C)C[C@H]1C(=O)N[C@@H](Cc2ccc(O)cc2)C(=O)C(=O)N2CCC[C@H]2C(=O)N[C@H](C(N)=O)CSSC(C)(C)[C@H](NC(=O)[C@H](Cc2ccccc2)NC(=O)[C@H](CCCNC(=N)N)NC(=O)CCC(=O)NCCN(C)CC(=O)N[C@@H](CCCNC(=N)N)C(=O)N[C@@H](Cc2ccccc2)C(=O)N[C@@H]2C(=O)N[C@@H]([C@@H](C)O)C(=O)NCC(=O)N[C@@H](Cc3c[nH]cn3)C(=O)N[C@@H](Cc3ccccc3)C(=O)N[C@H]3CCCN(CC(=O)N(C)[C@@H](CC(C)C)C(=O)N[C@@H](Cc4ccc(O)cc4)C(=O)C(=O)N4CCC[C@H]4C(=O)N[C@H](C(N)=O)CSSC2(C)C)C3=O)C(=O)N[C@@H]([C@@H](C)O)C(=O)NCC(=O)N[C@@H](Cc2c[nH]cn2)C(=O)N[C@@H](Cc2ccccc2)C(=O)N[C@H]2CCCN(CC(=O)N1C)C2=O`, the Ratio IC50 in experiment [10] came out at 110. Besides, the result with Mus musculus [5] was Active.
Turning to `CC(C)C[C@H]1C(=O)N[C@@H](Cc2ccc(O)cc2)C(=O)C(=O)N2CCC[C@H]2C(=O)N[C@H](C(N)=O)CCCCNC(=O)C[C@H](NC(=O)[C@H](Cc2ccccc2)NC(=O)[C@H](CCCNC(=N)N)NC(=O)CCC(=O)NCCN(C)CC(=O)N[C@@H](CCCNC(=N)N)C(=O)N[C@@H](Cc2ccccc2)C(=O)N[C@H]2CC(=O)NCCCC[C@@H](C(N)=O)NC(=O)[C@@H]3CCCN3C(=O)C(=O)[C@H](Cc3ccc(O)cc3)NC(=O)[C@H](CC(C)C)N(C)C(=O)CN(C)C(=O)CNC(=O)[C@H](Cc3ccccc3)NC(=O)[C@H](Cc3c[nH]cn3)NC(=O)CNC(=O)[C@H]([C@@H](C)O)NC2=O)C(=O)N[C@@H]([C@@H](C)O)C(=O)NCC(=O)N[C@@H](Cc2c[nH]cn2)C(=O)N[C@@H](Cc2ccccc2)C(=O)NCC(=O)N(C)CC(=O)N1C` (I: [NHCH2CH2N(Me)CH2CO]RFDTGHFG[Sar][NMeL][X1]PK-NH2 / II: RFDTGHFG[Sar][NMeL][X1]PK-NH2; lactam I:4-I:14, II:3-II:13; linker I:N-II:N via Suc), the outcome in the experiment on Mus musculus [3] was Active. In addition, in experiment [8], the concentration for half-maximal inhibition (IC50) came out at 50 nM.
